In brackets after ≈: the same amount, converted by molar mass.
System: Staphylococcus aureus
Test: Antimicrobial activity against vancomycin-intermediate-resistant Staphylococcus aureus NRS1 assessed as reduction in bacterial growth incubated for 18 to 20 hrs at 37 degC by broth microdilution method
Format: functional
Conditions: not given
Procedure, shortened: (§1)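 Modified CLSI broth microdilution. Bacterial suspension of about 1 × 10^5 CFU/mL in tryptic soy broth. Each agent was added in triplicate to the first row and serially diluted down the plate. Plates were incubated at 37 °C for 18-20 h. MIC was read as the lowest concentration with no visible growth.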
With `[C-]#[N+]c1cccc(/C=C/c2ccccc2)c1` the MIC was 32 µM (≈ 6.57 µg/mL).
With `[C-]#[N+]c1ccccc1-c1ccc2ccccc2c1` the MIC was 4 µM (≈ 0.917 µg/mL).
For `[C-]#[N+]c1ccccc1/C=C/c1ccc(F)cc1`, the MIC was 4 µM (≈ 0.893 µg/mL).
Molecule `[C-]#[N+]c1ccccc1/C=C/c1ccc(OC)cc1` has an MIC of 4 µM (≈ 0.941 µg/mL).
`[C-]#[N+]c1ccccc1/C=C/c1ccccc1F` gave an MIC of 4 µM (≈ 0.893 µg/mL).
`[C-]#[N+]c1ccccc1/C=C/c1cccc(F)c1` showed an MIC of 8 µM (≈ 1.79 µg/mL).
For `[C-]#[N+]c1ccccc1/C=C/c1cccnc1`, the MIC was 64 µM (≈ 13.2 µg/mL).

System: Staphylococcus aureus
Test: Antimicrobial activity against methicillin-resistant Staphylococcus aureus USA300 assessed as reduction in bacterial growth incubated for 18 to 20 hrs at 37 degC by broth microdilution method
Format: functional
Conditions: not given
Procedure, shortened: as §1
`[C-]#[N+]c1cccc(/C=C/c2ccccc2)c1` gave an MIC of 16 µM (≈ 3.28 µg/mL).
Work on `[C-]#[N+]c1ccccc1-c1ccc2ccccc2c1` yielded an MIC of 64 µM (≈ 14.7 µg/mL).
Molecule `[C-]#[N+]c1ccccc1/C=C/c1ccc(F)cc1` has an MIC of 8 µM (≈ 1.79 µg/mL).
With `[C-]#[N+]c1ccccc1/C=C/c1ccc(OC)cc1` the MIC was 16 µM (≈ 3.76 µg/mL).
With `[C-]#[N+]c1ccccc1/C=C/c1ccccc1F` the MIC was 16 µM (≈ 3.57 µg/mL).
Work on `[C-]#[N+]c1ccccc1/C=C/c1cccc(F)c1` yielded an MIC of 32 µM (≈ 7.14 µg/mL).
In the case of `[C-]#[N+]c1ccccc1/C=C/c1cccnc1`, the MIC is reported as 16 µM (≈ 3.3 µg/mL).

System: not listed separately
Test: Metabolic stability in human liver microsomes assessed as compound remaining incubated for 60 mins in absence of NADPH
Format: ADME
Conditions: read-out: Stability
Molecule `CC(=O)CC(c1ccccc1)c1c(O)c2ccccc2oc1=O` (stereo unspecified) [WARFARIN] has a remaining at 1 h of 94%.

System: Staphylococcus aureus
Test: Antimicrobial activity against vancomycin-resistant Staphylococcus aureus VRS2 assessed as reduction in bacterial growth incubated for 18 to 20 hrs at 37 degC by broth microdilution method
Format: functional
Conditions: not given
Procedure, shortened: as §1
`[C-]#[N+]c1cccc(/C=C/c2ccccc2)c1` gave an MIC of 32 µM (≈ 6.57 µg/mL).
With `[C-]#[N+]c1ccccc1-c1ccc2ccccc2c1` the MIC was 64 µM (≈ 14.7 µg/mL).
For `[C-]#[N+]c1ccccc1/C=C/c1ccc(F)cc1`, the MIC was 32 µM (≈ 7.14 µg/mL).
`[C-]#[N+]c1ccccc1/C=C/c1ccc(OC)cc1` gave an MIC of 32 µM (≈ 7.53 µg/mL).
`[C-]#[N+]c1ccccc1/C=C/c1ccccc1F` showed an MIC of 32 µM (≈ 7.14 µg/mL).
For `[C-]#[N+]c1ccccc1/C=C/c1cccc(F)c1`, the MIC was 128 µM (≈ 28.6 µg/mL).
`[C-]#[N+]c1ccccc1/C=C/c1cccnc1` gave an MIC of 32 µM (≈ 6.6 µg/mL).

System: Staphylococcus aureus
Test: Antimicrobial activity against methicillin-resistant Staphylococcus aureus USA500 assessed as reduction in bacterial growth incubated for 18 to 20 hrs at 37 degC by broth microdilution method
Format: functional
Conditions: not given
Procedure, shortened: as §1
Molecule `[C-]#[N+]c1cccc(/C=C/c2ccccc2)c1` has an MIC of over 128 µM.
Work on `[C-]#[N+]c1ccccc1-c1ccc2ccccc2c1` yielded an MIC of 32 µM (≈ 7.34 µg/mL).
`[C-]#[N+]c1ccccc1/C=C/c1ccc(F)cc1` showed an MIC of 16 µM (≈ 3.57 µg/mL).
`[C-]#[N+]c1ccccc1/C=C/c1ccc(OC)cc1` showed an MIC of over 128 µM.
In the case of `[C-]#[N+]c1ccccc1/C=C/c1ccccc1F`, the MIC is reported as 16 µM (≈ 3.57 µg/mL).
In the case of `[C-]#[N+]c1ccccc1/C=C/c1cccc(F)c1`, the MIC is reported as 128 µM (≈ 28.6 µg/mL).
For `[C-]#[N+]c1ccccc1/C=C/c1cccnc1`, the MIC was 32 µM (≈ 6.6 µg/mL).

System: Staphylococcus aureus
Test: Antimicrobial activity against methicillin-resistant Staphylococcus aureus USA200 assessed as reduction in bacterial growth incubated for 18 to 20 hrs at 37 degC by broth microdilution method
Format: functional
Conditions: not given
Procedure, shortened: as §1
For `[C-]#[N+]c1cccc(/C=C/c2ccccc2)c1`, the MIC was 32 µM (≈ 6.57 µg/mL).
Molecule `[C-]#[N+]c1ccccc1-c1ccc2ccccc2c1` has an MIC of 64 µM (≈ 14.7 µg/mL).
With `[C-]#[N+]c1ccccc1/C=C/c1ccc(F)cc1` the MIC was 2 µM (≈ 0.446 µg/mL).
In the case of `[C-]#[N+]c1ccccc1/C=C/c1ccc(OC)cc1`, the MIC is reported as 2 µM (≈ 0.471 µg/mL).
`[C-]#[N+]c1ccccc1/C=C/c1ccccc1F` gave an MIC of 2 µM (≈ 0.446 µg/mL).
For `[C-]#[N+]c1ccccc1/C=C/c1cccc(F)c1`, the MIC was 16 µM (≈ 3.57 µg/mL).
With `[C-]#[N+]c1ccccc1/C=C/c1cccnc1` the MIC was 32 µM (≈ 6.6 µg/mL).

System: Staphylococcus aureus
Test: Antimicrobial activity against methicillin-resistant Staphylococcus aureus USA100 assessed as reduction in bacterial growth incubated for 18 to 20 hrs at 37 degC by broth microdilution method
Format: functional
Conditions: not given
Procedure, shortened: as §1
For `[C-]#[N+]c1cccc(/C=C/c2ccccc2)c1`, the MIC was 32 µM (≈ 6.57 µg/mL).
`[C-]#[N+]c1ccccc1-c1ccc2ccccc2c1` showed an MIC of 16 µM (≈ 3.67 µg/mL).
`[C-]#[N+]c1ccccc1/C=C/c1ccc(F)cc1` showed an MIC of 8 µM (≈ 1.79 µg/mL).
Work on `[C-]#[N+]c1ccccc1/C=C/c1ccc(OC)cc1` yielded an MIC of 8 µM (≈ 1.88 µg/mL).
`[C-]#[N+]c1ccccc1/C=C/c1ccccc1F` gave an MIC of 8 µM (≈ 1.79 µg/mL).
For `[C-]#[N+]c1ccccc1/C=C/c1cccc(F)c1`, the MIC was 16 µM (≈ 3.57 µg/mL).
`[C-]#[N+]c1ccccc1/C=C/c1cccnc1` showed an MIC of 32 µM (≈ 6.6 µg/mL).

System: Staphylococcus aureus
Test: Antimicrobial activity against methicillin-resistant Staphylococcus aureus USA700 assessed as reduction in bacterial growth incubated for 18 to 20 hrs at 37 degC by broth microdilution method
Format: functional
Conditions: not given
Procedure, shortened: as §1
`[C-]#[N+]c1cccc(/C=C/c2ccccc2)c1` showed an MIC of 16 µM (≈ 3.28 µg/mL).
Work on `[C-]#[N+]c1ccccc1-c1ccc2ccccc2c1` yielded an MIC of 16 µM (≈ 3.67 µg/mL).
`[C-]#[N+]c1ccccc1/C=C/c1ccc(F)cc1` gave an MIC of 8 µM (≈ 1.79 µg/mL).
For `[C-]#[N+]c1ccccc1/C=C/c1ccc(OC)cc1`, the MIC was 8 µM (≈ 1.88 µg/mL).
`[C-]#[N+]c1ccccc1/C=C/c1ccccc1F` showed an MIC of 8 µM (≈ 1.79 µg/mL).
`[C-]#[N+]c1ccccc1/C=C/c1cccc(F)c1` showed an MIC of 16 µM (≈ 3.57 µg/mL).
`[C-]#[N+]c1ccccc1/C=C/c1cccnc1` gave an MIC of 32 µM (≈ 6.6 µg/mL).

System: J774
Format: cell-based
Conditions: mouse, j774, 2 h, 128 µM
In the case of `[C-]#[N+]c1cccc(/C=C/c2ccccc2)c1`, the Activity is reported as “Toxic”.
With `[C-]#[N+]c1ccccc1-c1ccc2ccccc2c1` the Activity was “Toxic”.
For `[C-]#[N+]c1ccccc1/C=C/c1ccc(F)cc1`, the Activity was “Toxic”.
With `[C-]#[N+]c1ccccc1/C=C/c1ccc(OC)cc1` the Activity was “Toxic”.
For `[C-]#[N+]c1ccccc1/C=C/c1ccccc1F`, the Activity was “Toxic”.
In the case of `[C-]#[N+]c1ccccc1/C=C/c1cccc(F)c1`, the Activity is reported as “Toxic”.
With `[C-]#[N+]c1ccccc1/C=C/c1cccnc1` the Activity was “Non-toxic”.

System: Staphylococcus aureus
Test: Antimicrobial activity against methicillin-resistant Staphylococcus aureus NRS119 assessed as reduction in bacterial growth incubated for 18 to 20 hrs at 37 degC by broth microdilution method
Format: functional
Conditions: not given
Procedure, shortened: as §1
With `[C-]#[N+]c1cccc(/C=C/c2ccccc2)c1` the MIC was 64 µM (≈ 13.1 µg/mL).
For `[C-]#[N+]c1ccccc1-c1ccc2ccccc2c1`, the MIC was 32 µM (≈ 7.34 µg/mL).
Molecule `[C-]#[N+]c1ccccc1/C=C/c1ccc(F)cc1` has an MIC of 16 µM (≈ 3.57 µg/mL).
Molecule `[C-]#[N+]c1ccccc1/C=C/c1ccc(OC)cc1` has an MIC of 32 µM (≈ 7.53 µg/mL).
`[C-]#[N+]c1ccccc1/C=C/c1ccccc1F` showed an MIC of 32 µM (≈ 7.14 µg/mL).
`[C-]#[N+]c1ccccc1/C=C/c1cccc(F)c1` showed an MIC of 128 µM (≈ 28.6 µg/mL).
`[C-]#[N+]c1ccccc1/C=C/c1cccnc1` showed an MIC of 64 µM (≈ 13.2 µg/mL).

System: Staphylococcus aureus
Test: Antimicrobial activity against methicillin-sensitive Staphylococcus aureus NRS72 assessed as reduction in bacterial growth incubated for 18 to 20 hrs at 37 degC by broth microdilution method
Format: functional
Conditions: not given
Procedure, shortened: as §1
For `[C-]#[N+]c1cccc(/C=C/c2ccccc2)c1`, the MIC was 16 µM (≈ 3.28 µg/mL).
For `[C-]#[N+]c1ccccc1-c1ccc2ccccc2c1`, the MIC was 16 µM (≈ 3.67 µg/mL).
Molecule `[C-]#[N+]c1ccccc1/C=C/c1ccc(F)cc1` has an MIC of 4 µM (≈ 0.893 µg/mL).
Molecule `[C-]#[N+]c1ccccc1/C=C/c1ccc(OC)cc1` has an MIC of 4 µM (≈ 0.941 µg/mL).
In the case of `[C-]#[N+]c1ccccc1/C=C/c1ccccc1F`, the MIC is reported as 4 µM (≈ 0.893 µg/mL).
`[C-]#[N+]c1ccccc1/C=C/c1cccc(F)c1` gave an MIC of 8 µM (≈ 1.79 µg/mL).
`[C-]#[N+]c1ccccc1/C=C/c1cccnc1` showed an MIC of 64 µM (≈ 13.2 µg/mL).

System: J774
Test: Cytotoxicity against mouse J774 cells assessed as reduction in cell viability at 32 uM incubated for 2 hrs by MTS assay
Format: cell-based
Conditions: j774, 2 h
Procedure, shortened: (§2)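 Murine J774 macrophages grown in DMEM with 10% FBS at 37 °C, 5% CO2. Compounds were tested in triplicate at 16, 32, 64 and 128 μM for 2 h, with DMSO-matched vehicle controls. MTS reagent was then added and absorbance read at OD490. Viability is given as percent of DMSO-treated cells (mean of triplicate ± standard deviation), compared by paired t-test (P < 0.05).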
With `[C-]#[N+]c1cccc(/C=C/c2ccccc2)c1` the Activity was “Non-toxic”.
With `[C-]#[N+]c1ccccc1-c1ccc2ccccc2c1` the Activity was “Non-toxic”.
With `[C-]#[N+]c1ccccc1/C=C/c1ccc(F)cc1` the Activity was “Non-toxic”.
For `[C-]#[N+]c1ccccc1/C=C/c1ccc(OC)cc1`, the Activity was “Non-toxic”.
For `[C-]#[N+]c1ccccc1/C=C/c1ccccc1F`, the Activity was “Non-toxic”.
With `[C-]#[N+]c1ccccc1/C=C/c1cccc(F)c1` the Activity was “Non-toxic”.
In the case of `[C-]#[N+]c1ccccc1/C=C/c1cccnc1`, the Activity is reported as “Non-toxic”.

System: not listed separately
Test: Metabolic stability in human liver microsomes assessed as compound remaining incubated for 60 mins in presence of NADPH
Format: ADME
Conditions: read-out: Stability
With `CC(=O)CC(c1ccccc1)c1c(O)c2ccccc2oc1=O` (stereo unspecified) [WARFARIN] the remaining at 1 h was 93%.

System: J774
Test: Cytotoxicity against mouse J774 cells assessed as reduction in cell viability at 64 uM incubated for 2 hrs by MTS assay
Format: cell-based
Conditions: j774, 2 h
Procedure, shortened: as §2
With `[C-]#[N+]c1cccc(/C=C/c2ccccc2)c1` the Activity was “Non-toxic”.
With `[C-]#[N+]c1ccccc1-c1ccc2ccccc2c1` the Activity was “Non-toxic”.
In the case of `[C-]#[N+]c1ccccc1/C=C/c1ccc(F)cc1`, the Activity is reported as “Non-toxic”.
For `[C-]#[N+]c1ccccc1/C=C/c1ccc(OC)cc1`, the Activity was “Non-toxic”.
In the case of `[C-]#[N+]c1ccccc1/C=C/c1ccccc1F`, the Activity is reported as “Non-toxic”.
In the case of `[C-]#[N+]c1ccccc1/C=C/c1cccc(F)c1`, the Activity is reported as “Toxic”.
In the case of `[C-]#[N+]c1ccccc1/C=C/c1cccnc1`, the Activity is reported as “Non-toxic”.

Reference: ChEMBL document CHEMBL3611989, “Discovery and characterization of aryl isonitriles as a new class of compounds versus methicillin- and vancomycin-resistant Staphylococcus aureus” (Eur J Med Chem, 2015)
